This is an account of results in article PMC8434889 (Bioorganic Chemistry, 2021).

As usually defined, the EC50 is the concentration that produces a half-maximal response. High values mean lower potency in that assay, low ones higher potency in that assay.

The subject of series [1] is Con A-induced T cell proliferation of murine splenocytes. The experiment in a line: Con A-induced T-cell proliferation. The class given is cell-based, mouse. Particulars: 48 h; for IC50: Mus musculus, T-cell, read-out: Con A-induced T-cell proliferation IC50. The procedure, abridged: (§1)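 Splenocytes from 6–8-week-old female BALB/c mice, with erythrocytes lysed in NH4Cl/Tris buffer (pH 7.2), in RPMI 1640 with 10% FBS and penicillin/streptomycin. Cells at 5 × 10^5 in triplicate for 48 h with or without test compound (DMSO stock diluted in medium). Stimulation: ConA 1 μg/mL for T cells or LPS 10 μg/mL for B cells. [3H]thymidine 0.5 μCi/well pulse for 8 h, filter harvest, scintillation counting. IC50 from log(inhibitor)–normalized response nonlinear fit.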

The subject of series [2] is TNF-α. The series can be described thus: LPS-induced cytokine production in RAW264.7 cell, TNF-α. The class given is cell-based. Particulars: Mus musculus, RAW264.7, 48 h, read-out: TNF-α IC50. The method in brief: (§2)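 Murine RAW264.7 macrophages grown in DMEM with 10% FBS, 2 mM L-glutamine and penicillin/streptomycin at 37 °C, 5% CO2. Cells at 1 × 10^5 in triplicate with or without test compound, then LPS 10 μg/mL for 48 h. Supernatant IL-1β, IL-6 and TNF-α by ELISA. IC50 from log(inhibitor)–normalized response nonlinear fit.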

Series [3] deals with LPS-induced B cell proliferation of murine splenocytes. The experiment in a line: LPS-induced B-cell proliferation. The class given is cell-based, mouse. To be noted: 48 h; for IC50: Mus musculus, B-cell, read-out: LPS-induced B-cell proliferation IC50. The procedure, abridged: as §1
Series [4] in a line: in vitro. To be noted: human.
Series [5] has as its system IFN-γ. The series can be described thus: Con A-induced cytokine production in splenocytes, IFN-γ. The series is classed as cell-based. To be noted: Mus musculus, Splenocyte, 48 h, read-out: IC50 IFN-γ.
In series [6] the test system is IL-1β. The series can be described thus: LPS-induced cytokine production in splenocytes, IL-1β. To be noted: Mus musculus, Splenocyte, 48 h, read-out: IC50 IL-1β. The class given is cell-based.
Series [7] deals with IL-6. The series can be described thus: LPS-induced cytokine production in splenocytes, IL-6. The class given is cell-based. To be noted: Mus musculus, Splenocyte, 48 h, read-out: IC50 IL-6.
Series [8] deals with IL-6. The experiment in a line: LPS-induced cytokine production in RAW264.7 cell, IL-6. To be noted: Mus musculus, RAW264.7, 48 h, read-out: IL-6 IC50. The class given is cell-based. The procedure, abridged: as §2
For series [9], the system named is IL-1β. The series can be described thus: LPS-induced cytokine production in RAW264.7 cell, IL-1β. Particulars: Mus musculus, RAW264.7, 48 h, read-out: IL-1β IC50. The series is classed as cell-based. The method in brief: as §2
Series [10] concerns IL-17. The series can be described thus: Con A-induced cytokine production in splenocytes, IL-17. Particulars: Mus musculus, Splenocyte, 48 h, read-out: IC50 IL-17. The class given is cell-based.
For series [11], the system named is IL-6. The series can be described thus: Con A-induced cytokine production in splenocytes, IL-6. The series is classed as cell-based. Particulars: Mus musculus, Splenocyte, 48 h, read-out: IC50 IL-6.
A short description of series [12]: Splenocytes cytotoxicity. The series is classed as cell-based. To be noted: female, BALB/c, mouse, murine splenocytes. The procedure, abridged:
(§3)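 MTT assay after 48 h culture in triplicate with or without test compound. Cells: 8 × 10^5 BALB/c splenocytes or 1 × 10^5 RAW264.7 cells. MTT reagent (5 mg/mL) added 4 h before end of culture; formazan dissolved in DMSO; absorbance at 570 nm. CC50 from log(inhibitor)–normalized response nonlinear fit.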

Series [13] in a line: Cytotoxicity in RAW264.7 cell. The class given is cell-based. To be noted: mouse, RAW264.7 macrophage cells. The method in brief: as §3
For series [14], the target named is SARS-Cov2 spike glycoprotein (Severe acute respiratory syndrome coronavirus 2, UniProt P0DTC2). The series can be described thus: cell-based. The series is classed as cell-based, SARS-CoV-2.
For series [15], the system named is Huh7 cell. Particulars: read-out: Huh7 cell CC50; MTT, 2 days.

For `CCN(CC)CCCC(C)Nc1ccnc2cc(Cl)ccc12` (centres unmarked) [Compound 1, chloroquine, reference compound], the IC50 in series [1] was 15.27 ± 0.13 µM; in series [2], 35 ± 18.7 µM; in series [3] it was 14.6 ± 0.56 µM; in [5] it was 0.65 ± 0.31 µM; in [6] it was 0.48 ± 0.34 µM; in series [7] it was 0.81 ± 0.78 µM. Further, the IC50 stood at 14.6 ± 1.27 µM in series [8], 2.72 ± 0.75 µM in series [9], 0.65 ± 0.28 µM in series [10] and 7.2 ± 1.49 µM in [11]. Moreover, the CC50 in series [4] was found to be 26.4 µM. Also, the CC50 at 48 h in series [12] came to 25.5 ± 2.47 µM; in series [13], 21.9 ± 3.59 µM.

On to `CCN(CCO)CCCC(C)Nc1ccnc2cc(Cl)ccc12` (centres unmarked) [Compound 2, hydroxychloroquine, reference compound], for which the IC50 is 18.2 ± 1.45 µM in series [1]; 10 ± 2.97 µM in series [2]; 14.2 ± 0.21 µM in [3]; 0.44 ± 0.01 µM in series [5]; 1.49 ± 0.32 µM in [6]; 0.86 ± 0.57 µM in [7]. Further, the IC50 is 16.5 ± 0.55 µM in series [8], 3.51 ± 0.15 µM in [9], 0.62 ± 0.23 µM in series [10] and 5.78 ± 2.39 µM in series [11]. Further, the “2019nCoV-S-HIV EC50” value in [14] is listed as “ineffective”. Also, the EC50 in series [14] is over 80 µM. Moreover, the CC50 in series [4] was over 80 µM. For the same compound, the results for the CC50 at 48 h in series [12] and in series [13] were 26.8 ± 2.81 µM and 25.3 ± 4.38 µM, respectively.

Turning to `CCN(CCCC(C)Nc1ccnc2cc(Cl)ccc12)CCNC1CNC1` (centres unmarked) [Compound 5, N^1-(2-(Azetidin-3-ylamino)ethyl)-N^4-(7-chloroquinolin-4-yl)-N^1-ethylpentane-1,4-diamine], the IC50 in series [1] and in series [3] was over 250 µM throughout. Besides, the “Con A-induced T-cell proliferation IC50” value in [1] (murine splenocytes, Con A 1 μg/mL) is given as “lost activity completely”. Besides, the EC50 in [14] is over 80 µM. The “LPS-induced B-cell proliferation IC50” value in series [3] (murine splenocytes, LPS 10 μg/mL) was “lost activity completely”. In [4], this compound came in with a CC50 of over 80 µM. In [12], this compound gave a CC50 at 48 h of over 250 µM.

Turning to `CCN(CCCC(C)Nc1ccnc2cc(Cl)ccc12)CCNC12CC(N)(C1)C2` (centres unmarked) [Compound 6, N^1-(2-((4-((7-Chloroquinolin-4-yl)amino)pentyl)(ethyl)amino)ethyl)bicyclo[1.1.1]pentane-1,3-diamine], the IC50 came out at 16.7 ± 0.34 µM in [1] and 15.2 ± 0.46 µM in series [3]. For the same compound, the midpoint of the response in series [14], the EC50, lay at 40.5 µM. The compound further gave a CC50 in [4] of 24.9 µM. Also, in series [12], the CC50 at 48 h is 32.4 ± 6.22 µM.

Regarding `CCN(CCCC(C)Nc1ccnc2cc(Cl)ccc12)CCNC(=O)C(F)(F)C1CCNCC1` (centres unmarked) [Compound 8, N-(2-((4-((7-Chloroquinolin-4-yl)amino)pentyl)(ethyl)amino)ethyl)-2,2-difluoro-2-(piperidin-4-yl)acetamide], the IC50 worked out at 45.4 ± 1.43 µM in [1] and 28.3 ± 6.13 µM in series [3]. The EC50 in [14] was 31.6 µM. In addition, the CC50 in series [4] stood at 27.3 µM. The CC50 at 48 h in series [12] was determined as 71.6 ± 3.47 µM.

On to `CCN(CCCC(C)Nc1ccnc2cc(Cl)ccc12)CCNC(=O)C(F)(F)C1CCN(CC(O)C(F)(F)F)CC1` (centres unmarked) [Compound 9, N-(2-((4-((7-Chloroquinolin-4-yl)amino)pentyl)(ethyl)amino)ethyl)-2,2-difluoro-2-(1-(3,3,3-trifluoro-2-hydroxypropyl)piperidin-4-yl)acetamide], for which the IC50 in series [1] is 2.85 ± 0.49 µM; in series [2] it was 15.9 ± 0.45 µM; in [3], 1.07 ± 0.23 µM; in series [5] it was 1.23 ± 0.23 µM; in [6] it was 0.21 ± 0.08 µM; in [7], 0.01 ± 0.01 µM. In addition, the IC50 in [8] was 1.61 ± 0.25 µM; in series [9], 0.72 ± 0.17 µM; in series [10], 1.04 ± 0.2 µM; in series [11] it was 0.16 ± 0.08 µM. In series [14], this compound showed a concentration giving a half-maximal response (EC50) of 32.8 µM. Further, the CC50 in series [15] worked out at 16.7 µM. In addition, the values for the CC50 at 48 h in [12] and in [13] were 5.71 ± 1.04 µM and 48.64 ± 0.18 µM, respectively.

Regarding `CCN(CCCC(C)Nc1ccnc2cc(Cl)ccc12)CCNC(=O)C(F)(F)C1CCN(CCOCCOC)CC1` (centres unmarked) [Compound 10, N-(2-((4-((7-Chloroquinolin-4-yl)amino)pentyl)(ethyl)amino)ethyl)-2,2-difluoro-2-(1-(2-(2-methoxyethoxy)ethyl)piperidin-4-yl)acetamide], the IC50 in series [1] stood at 4.27 ± 0.33 µM; in [2] it was 24.4 ± 6.05 µM; in [3] it was 1.42 ± 0.15 µM; in series [5] it was 0.61 ± 0.34 µM; in series [6] it was 0.003 ± 0.002 µM; in series [7], 1.48 ± 0.81 µM. The IC50 stood at 2.52 ± 0.36 µM in series [8], 1.81 ± 0.83 µM in series [9], 0.25 ± 0.03 µM in series [10] and 2.7 ± 1.16 µM in [11]. In series [14], this compound yielded an EC50 of 5.53 µM. For the same compound, the CC50 in series [15] came out at 5.75 µM. Further, the CC50 at 48 h in [12] turned out to be 8.1 ± 0.77 µM; in [13], 125 ± 45.7 µM.

With `CCN(CCCC(C)Nc1ccnc2cc(Cl)ccc12)CCNC(=O)C(F)(F)C1CCN(C(=O)C2OC(OC)C3OC(C)(C)OC23)CC1` (centres unmarked) [Compound 11, N-(2-((4-((7-Chloroquinolin-4-yl)amino)pentyl)(ethyl)amino)ethyl)-2,2-difluoro-2-(1-(6-methoxy-2,2-dimethyltetrahydrofuro[3,4-d][1,3]dioxole-4-carbonyl)piperidin-4-yl)acetamide], the IC50 amounted to 2.49 ± 0.11 µM in series [1]; 4.41 ± 1.66 µM in series [2]; 2.99 ± 0.73 µM in series [3]; 0.35 ± 0.18 µM in [5]; 0.04 ± 0.03 µM in [6]; 0.17 ± 0.11 µM in series [7]. Further, the IC50 in series [8] turned out to be 1.87 ± 0.44 µM; in [9], 1.19 ± 0.41 µM; in series [10] it was 0.17 ± 0.06 µM; in series [11] it was 0.45 ± 0.18 µM. Also, the response in series [14] was half-maximal at 25.2 µM (EC50). Further, in [15], the CC50 was determined as 16.9 µM. Besides, the figures for the CC50 at 48 h in series [12] and in [13] were 11.24 ± 0.08 µM and 47.71 ± 0.15 µM, respectively.

With `CCN(CCCC(C)Nc1ccnc2cc(Cl)ccc12)CCNC(=O)CCOCCOCCOCCOCCOCC(=O)Nc1ccc2c(c1)OC(F)(F)O2` (centres unmarked) [Compound 15, N^18-(2-((4-((7-Chloroquinolin-4-yl)amino)pentyl)(ethyl)amino)ethyl)-N1-(2,2-difluorobenzo[d][1,3]dioxol-5-yl)-3,6,9,12,15-pentaoxaoctadecanediamide], the IC50 was 1.32 ± 0.06 µM in series [1]; 10.7 ± 3.99 µM in series [2]; 1.44 ± 0.56 µM in series [3]; 1.67 ± 0.44 µM in [5]; 3.34 ± 0.62 µM in series [6]; 1.51 ± 0.53 µM in [7]. Moreover, the IC50 stood at 9.63 ± 3.75 µM in series [8], 3.84 ± 1.25 µM in series [9], 1.76 ± 0.72 µM in series [10] and 0.47 ± 0.16 µM in [11]. For the same compound, the “2019nCoV-S-HIV EC50” value in series [14] is “marginal potency”. This compound also came in with an EC50 in [14] of 20.4 µM. For the same compound, the CC50 in series [4] stood at 21.7 µM. Besides, the CC50 at 48 h in [12] worked out at 6.07 ± 0.4 µM.
